Experimental data collected from several papers.
Target: Protein-tyrosine kinase 6 (PTK6, Homo sapiens, UniProt Q13882)

SMILES | test | conditions | measurement | value
CNC(=O)c1cc(Oc2ccc(NC(=O)Nc3ccc(Cl)c(C(F)(F)F)c3)cc2)ccn1 | enzyme activity, inhibitor | 0.3 µM | inhibition | -3%
CNC(=O)Nc1ccc2c(c1)[C@@]1(CC2)OC(=O)N(CC(=O)N(Cc2ccc(F)cc2)[C@@H](C)C(F)(F)F)C1=O | cell-free assay, competition with immobilised ligand | 1 µM | remaining binding | 90%
CCCOc1ccc(OC)c(F)c1C(=O)c1ccc(C(=O)N[C@@H]2CNC[C@H]2NC(=O)c2ccc3[nH]ncc3c2)cc1 | enzyme activity, inhibitor | 10 µM | remaining activity | 97%
O=C(NS(=O)(=O)c1ccc(NCC2CCOCC2)c([N+](=O)[O-])c1)c1ccc(N2CCN(Cc3ccc(C(F)(F)F)cc3-c3ccc(Cl)cc3)CC2)cc1Oc1cnc2[nH]ccc2c1 | cell-free assay, competition with immobilised ligand | 1 µM | remaining binding | 100%
O=C1Nc2ccc(Cl)cc2C1=Cc1cc(Cl)c(O)c(Cl)c1 | cell-free assay | 0.5 µM | remaining signal | 73.8%
O=C(O)[C@@H]1[C@@H](Cn2nnc3ccccc3c2=O)CC[C@H]1C(=O)c1ccc(OCCC2CCOCC2)cc1 | cell-free assay, competition with immobilised ligand | 1 µM | remaining binding | 99%
CC/C(=N\NC(=O)NCc1cccc(O)c1)c1ccc(O)c(C)c1O | enzyme activity, inhibitor | 0.1 µM | inhibition | -3%
COc1cc(Nc2cnc(C#N)c(O[C@H](C)CN(C)C)n2)ncc1-c1cnn(C)c1 | enzyme activity, inhibitor, radiometric | 10 µM | remaining activity | 91%
Cc1cnc(NC2CCOCC2)nc1-n1cnc(C(=O)NC(CN)c2cc(F)cc(Cl)c2)c1 (stereo not shown) | enzyme activity, inhibitor, radiometric | 1 µM | remaining activity | 127%
COc1ccc2c(O[C@@H]3C[C@H]4C(=O)N[C@]5(C(=O)O)CC5/C=C\CCCCC[C@H](NC(=O)OC5CCCC5)C(=O)N4C3)cc(-c3csc(NC(=O)C(C)C)n3)nc2c1C (stereo partly shown) | cell-free assay, competition with immobilised ligand | 1 µM | remaining binding | 97%
CN(C)C1CCN(CC#Cc2nn(C3CCCC3)c3nc(NCc4ccccc4)ncc23)C1 (stereo not shown) | enzyme activity, inhibitor, FRET | 0.1 µM | inhibition | -2%
Cc1ccc(Nc2nccc(N(C)c3ccc4c(C)n(C)nc4c3)n2)cc1S(N)(=O)=O | enzyme activity, inhibitor | 10 µM | inhibition | 88%
COc1cc(Cl)c(C(=O)N[C@@H](CN[C@H]2CC[C@@H](N)CC2)Cc2ccc(C#N)cc2)cc1-c1ccc(CN[C@H](C)c2ccc(C)cc2)o1 | enzyme activity, inhibitor | 1 µM | remaining activity | 98%
CS(=O)(=O)c1cc(C2(NC(=O)c3cncc4c3cnn4-c3ccc(F)cc3)CC2)ccn1 | cell-free assay, competition with immobilised ligand | 1 µM | remaining binding | 80%
FC(F)(F)Oc1cccc(-c2cnc3ccc(-c4ccncc4)nn23)c1 | enzyme activity, inhibitor, radiometric | 1 µM | activity vs control | 72%
COc1cc2nccc(Oc3ccc(NC(=O)c4c5n(n(-c6ccc(F)cc6)c4=O)CCCC5)cc3)c2cc1OC | enzyme activity, inhibitor | 0.1 µM | inhibition | 37%
CC(=O)C1=C(C)N(c2cccc(C(F)(F)F)c2)C(=O)N[C@@H]1c1ccc(C#N)nc1 | cell-free assay, competition with immobilised ligand | 1 µM | remaining binding | 100%
Cc1sc(C(=O)NC2COC2)cc1-n1cc(NC(=O)Nc2c(F)cccc2Cl)cn1 | enzyme activity, inhibitor | 10 µM | remaining activity | 78.9%
CCN(CC)c1ccc(C2=NNC(=O)CC2C)cc1[N+](=O)[O-] (stereo not shown) | enzyme activity, inhibitor | 10 µM | remaining activity | 105%
NS(=O)(=O)c1cc(NC(=O)C2(c3ccccc3Cl)CC2)ccc1Oc1cccc(Cl)c1 | cell-free assay, competition with immobilised ligand | 1 µM | remaining binding | 99%
COc1cc2ncnc(Nc3ccc(Oc4ccccc4)cc3C)c2cc1OC | enzyme activity, inhibitor | 1 µM | inhibition | 95%
CCN(CC)CCNC(=O)c1c(C)[nH]c(/C=C2\C(=O)Nc3ccc(F)cc32)c1C | enzyme activity, inhibitor | 10 µM | inhibition | 74%
CC(C)(C)c1nc2c(s1)c1nc(N)ncc1c1ccc(NS(=O)(=O)c3c(F)cccc3F)c(F)c12 | enzyme activity, inhibitor, radiometric | 1 µM | remaining activity | 104%
CCCOc1ccc([C@@H]2[C@@H](C(=O)O)[C@H](c3ccc4c(c3)OCO4)CN2CC(=O)Nc2c(CC)cccc2CC)cc1 | cell-free assay, competition with immobilised ligand | 1 µM | remaining binding | 83%
Nc1nc(Nc2ccc(S(N)(=O)=O)cc2)nn1C(=O)c1c(F)cccc1F | cell-free assay | 0.5 µM | remaining signal | 83.9%
Cc1ccc(NC(=O)c2ccc(C)c(C(F)(F)F)c2)cc1C#Cc1nn(C2CCC(O)CC2)c2ncnc(N)c12 (stereo not shown) | cell-free assay | 10 µM | remaining signal | -1%
O=C1NC(=O)c2cc(Nc3ccc(F)cc3)c(Nc3ccc(F)cc3)cc21 | cell-free assay | 0.5 µM | remaining signal | 95.1%
Cc1ccc(C(=O)Nc2ccc(CN3CCN(C)CC3)c(C(F)(F)F)c2)cc1C#Cc1cnc2cccnn12 | enzyme activity, inhibitor | 23.5 nM | remaining activity | 95%
